# According to ChEMBL document CHEMBL1124370 (1989):
# Activity calls are given as the source filed them. No cut-off for these calls is given here.
# Columns and labels:
# Rattus norvegicus [1] = test: […] inhibition of sorbitol accumulation in rat sciatic nerves at 10e-5 M concentration; format: functional, Sciatic nerve
# Method in brief: (§1)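 Sciatic nerves were taken from male Sprague-Dawley rats (200–250 g) after CO2 euthanasia. Nerves were incubated 3 h at 37 °C under 95% air/5% CO2 in Hank's salts buffer, pH 7.4, with 50 mM glucose and (0–5)×10^-5 M compound, in triplicate. Nerve sorbitol was measured spectrofluorometrically in duplicate, and the read-out was % inhibition of sorbitol accumulation.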
# Rattus norvegicus [2] = test: In vivo inhibition of galactitol accumulation in the sciatic nerves of ratat a dose of 106 mg/kg/day; format: functional; settings: Sciatic nerve
# [3] = molecular target: Aldo-keto reductase family 1 member B1 (Bos taurus) (UniProt P16116); test: Inhibition of aldose reductase in partially purified bovine lens preparation at 10e-6 M.
# Method in brief: (§2)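 Aldose reductase partially purified from bovine lens, with the final chromatographic step of the earlier preparation omitted. Assay run in duplicate with test compound at 1 × 10^-6 M or 1 × 10^-7 M. Reported as % inhibition of enzymatic activity.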
# Rattus norvegicus [4] = test: In vivo inhibition of galactitol accumulation in the diaphragm of rat at a dose of 106 mg/kg/day; format: functional
# Rattus norvegicus [5] = test: In vivo inhibition of sorbitol accumulation in rat sciatic nerves at 10e-6 M concentration; format: functional, Sciatic nerve; method in brief: as §1
# [6] = molecular target: Aldo-keto reductase family 1 member B1 (Bos taurus) (UniProt P16116); test: Inhibition of aldose reductase in partially purified bovine lens preparation at 10e-7 M concentration; method in brief: as §2
# Rattus norvegicus [7] = test: In vivo inhibition of galactitol accumulation in the sciatic nerves of rat at a dose of 6 mg/kg/day; format: functional; settings: Sciatic nerve
# Rattus norvegicus [8] = test: In vivo inhibition of galactitol accumulation in the diaphragm of rat vat a dose of 6 mg/kg/day; format: functional
# Rattus norvegicus [9] = test: […] inhibition of sorbitol accumulation in rat sciatic nerves at 5*10e-6 M concentration; format: functional, Sciatic nerve; settings: in the assay text read “In vitro” for “In vivo”
# Method in brief: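 Sciatic nerves from male Sprague-Dawley rats (200–250 g), removed after CO2 euthanasia, incubated ex vivo for 3 h at 37 °C under 95% air/5% CO2 in Hank's salts buffer, pH 7.4, with 50 mM glucose and 5 × 10^-6 M test compound. Triplicate incubations; nerve sorbitol measured in duplicate by spectrofluorometric assay. Reported as % inhibition of sorbitol accumulation.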
# Rattus norvegicus [10] = test: In vivo inhibition of galactitol accumulation in the sciatic nerves of rat at a dose of 26 mg/kg/day; format: functional; settings: Sciatic nerve
# Rattus norvegicus [11] = test: In vivo inhibition of galactitol accumulation in the diaphragm of rat. at a dose of 26 mg/kg/day; format: functional
# Rattus norvegicus [12] = test: In vivo inhibition of sorbitol accumulation in rat sciatic nerves at 5*10e-5 M concentration; format: functional, Sciatic nerve; settings: in the assay text read “In vitro” for “In vivo”; method in brief: as §1
# Rattus norvegicus [13] = test: In vivo inhibition of galactitol accumulation in the diaphragm of rat. at a dose of 100 mg/kg/day; format: functional
# Rattus norvegicus [14] = test: In vivo inhibition of galactitol accumulation in the sciatic nerves of rat at a dose of 100 mg/kg/day; format: functional; settings: Sciatic nerve
# Rattus norvegicus [15] = test: In vivo inhibition of galactitol accumulation in the sciatic nerves of rat at a dose of 97 mg/kg/day; format: functional; settings: Sciatic nerve
# Rattus norvegicus [16] = test: In vivo inhibition of galactitol accumulation in the sciatic nerves of rat at a dose of 57 mg/kg/day; format: functional; settings: Sciatic nerve
# Rattus norvegicus [17] = test: In vivo inhibition of galactitol accumulation in the diaphragm of rat at a dose of 97 mg/kg/day; format: functional
# Rattus norvegicus [18] = test: In vivo inhibition of galactitol accumulation in the diaphragm of rat at a dose of 57 mg/kg/day; format: functional
# Rattus norvegicus [19] = test: In vivo inhibition of galactitol accumulation in the diaphragm of rat. at a dose of 56 mg/kg/day; NS=not significant; format: functional, organism-based
# [20] = molecular target: Aldo-keto reductase family 1 member B1 (Bos taurus) (UniProt P16116); test: […] inhibition of aldose reductase in partially purified bovine lens preparation at 10e-7 M concentration
# Method in brief: (§3)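 Enzyme partially purified from bovine lens by a published method, with the final chromatographic step omitted. Test compound was added at 1×10^-6 or 1×10^-7 M. Assays were run in duplicate, and the read-out was % inhibition of enzymatic activity.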
# [21] = molecular target: Aldo-keto reductase family 1 member B1 (Bos taurus) (UniProt P16116); test: […] inhibition of aldose reductase in partially purified bovine lens preparation at 10e-6 M concentration; method in brief: as §3
# Rattus norvegicus [22] = test: In vivo inhibition of galactitol accumulation in the sciatic nerves of rat at a dose of 56 mg/kg/day; NS=not significant; format: functional, organism-based; settings: Sciatic nerve
# Rattus norvegicus [23] = test: In vivo inhibition of galactitol accumulation in the sciatic nerves of rat at a dose of 107 mg/kg/day; format: functional; settings: Sciatic nerve
# Rattus norvegicus [24] = test: In vivo inhibition of galactitol accumulation in the diaphragm of rat at a dose of 107 mg/kg/day; format: functional
# Rattus norvegicus [25] = test: In vivo inhibition of galactitol accumulation in the diaphragm of rat at a dose of 10 mg/kg/day; format: functional
# Rattus norvegicus [26] = test: In vivo inhibition of galactitol accumulation in the sciatic nerves of rat at a dose of 10 mg/kg/day; format: functional; settings: Sciatic nerve
# Rattus norvegicus [27] = test: In vivo inhibition of galactitol accumulation in the sciatic nerves of rat at a dose of 27 mg/kg/day; format: functional; settings: Sciatic nerve
# Rattus norvegicus [28] = test: In vivo inhibition of galactitol accumulation in the diaphragm of rat. at a dose of 27 mg/kg/day; format: functional
# Rattus norvegicus [29] = test: In vivo inhibition of galactitol accumulation in the diaphragm of rat at a dose of 51 mg/kg/day; format: functional
# Rattus norvegicus [30] = test: In vivo inhibition of galactitol accumulation in the sciatic nerves of ratat a dose of 51 mg/kg/day; NS=not significant; format: functional, organism-based; settings: Sciatic nerve
# Rattus norvegicus [31] = test: In vivo inhibition of galactitol accumulation in the sciatic nerves of rat at a dose of 55 mg/kg/day; NS=not significant; format: functional, organism-based; settings: Sciatic nerve
smiles,measurement,setting,value
CSc1ccc2c(C(=O)N(C)CC(=O)O)cccc2c1C(F)(F)F,Inhibition,Rattus norvegicus [1],73%
same,inhibition in vivo at 106 mg/kg/day,Rattus norvegicus [2],36%
same,inhibition,[3],85%
same,inhibition in vivo at 106 mg/kg/day,Rattus norvegicus [4],73%
same,Inhibition,Rattus norvegicus [5],34%
same,inhibition,[6],51%
COc1ccc2c(C(=S)N(C)CC(=O)O)cccc2c1C(F)(F)F [TOLRESTAT],inhibition in vivo at 6 mg/kg/day,Rattus norvegicus [7],53%
same,Inhibition,Rattus norvegicus [1],82%
same,inhibition in vivo at 6 mg/kg/day,Rattus norvegicus [8],80%
same,Inhibition,Rattus norvegicus [9],76%
COc1ccc2c(/C(=N/C#N)N(C)CC(=O)O)cccc2c1C(F)(F)F,inhibition in vivo at 26 mg/kg/day,Rattus norvegicus [10],30%
same,inhibition in vivo at 26 mg/kg/day,Rattus norvegicus [11],44%
same,Inhibition,Rattus norvegicus [12],81%
same,inhibition in vivo at 100 mg/kg/day,Rattus norvegicus [13],72%
same,inhibition,[3],81%
same,Inhibition,Rattus norvegicus [9],70%
same,inhibition in vivo at 100 mg/kg/day,Rattus norvegicus [14],61%
same,inhibition,[6],80%
CCOC(=O)N(CC(=O)O)C(=O)c1cccc2c(C(F)(F)F)c(OC)ccc12,Inhibition,Rattus norvegicus [1],88%
same,inhibition in vivo at 97 mg/kg/day,Rattus norvegicus [15],90%
same,inhibition in vivo at 57 mg/kg/day,Rattus norvegicus [16],56%
same,inhibition in vivo at 97 mg/kg/day,Rattus norvegicus [17],83%
same,inhibition,[3],98%
same,inhibition in vivo at 57 mg/kg/day,Rattus norvegicus [18],70%
same,Inhibition,Rattus norvegicus [5],51%
same,inhibition,[6],81%
COc1ccc2c(/C(=N/S(=O)(=O)C(F)(F)F)N(C)CC(=O)O)cccc2c1C(F)(F)F,inhibition,Rattus norvegicus [19],inactive
same,inhibition,[20],69%
same,Inhibition,Rattus norvegicus [12],71%
same,inhibition,[21],94%
same,Inhibition,Rattus norvegicus [9],36%
same,inhibition,Rattus norvegicus [22],inactive
COc1ccc2c(C(=O)N(C=O)CC(=O)O)cccc2c1C(F)(F)F,inhibition in vivo at 107 mg/kg/day,Rattus norvegicus [23],51%
same,Inhibition,Rattus norvegicus [1],65%
same,inhibition in vivo at 107 mg/kg/day,Rattus norvegicus [24],82%
same,inhibition,[3],96%
same,Inhibition,Rattus norvegicus [5],42%
same,inhibition,[6],89%
CSc1ccc2c(C(=S)N(C)CC(=O)O)cccc2c1C(F)(F)F,Inhibition,Rattus norvegicus [1],93%
same,inhibition in vivo at 10 mg/kg/day,Rattus norvegicus [25],86%
same,inhibition,[3],95%
same,inhibition in vivo at 10 mg/kg/day,Rattus norvegicus [26],26%
same,inhibition in vivo at 27 mg/kg/day,Rattus norvegicus [27],64%
same,Inhibition,Rattus norvegicus [5],72%
same,inhibition,[6],71%
same,inhibition in vivo at 27 mg/kg/day,Rattus norvegicus [28],90%
COC(=O)N(CC(=O)O)C(=S)c1cccc2c(C(F)(F)F)c(OC)ccc12,Inhibition,Rattus norvegicus [1],61%
same,inhibition,[20],29%
same,inhibition in vivo at 51 mg/kg/day,Rattus norvegicus [29],80%
same,inhibition,[21],88%
same,inhibition,Rattus norvegicus [30],inactive
same,Inhibition,Rattus norvegicus [5],36%
COc1ccc2c(/C(=N/S(=O)(=O)c3ccc(Br)cc3)N(C)CC(=O)O)cccc2c1C(F)(F)F,inhibition,Rattus norvegicus [19],inactive
same,inhibition,Rattus norvegicus [31],inactive
same,inhibition,[3],53%
same,inhibition,[6],5%
